Assay results of several laboratories.
Protocols differ between the studies behind these lines.
FLT3 F691L/ITD: Receptor-type tyrosine-protein kinase FLT3 (FLT3, Homo sapiens, UniProt P36888, F691L/ITD)
FLT3 N841I: Receptor-type tyrosine-protein kinase FLT3 (FLT3, Homo sapiens, UniProt P36888, N841I)
FLT3 R834Q: Receptor-type tyrosine-protein kinase FLT3 (FLT3, Homo sapiens, UniProt P36888, R834Q)
FLT3 D835Y: Receptor-type tyrosine-protein kinase FLT3 (FLT3, Homo sapiens, UniProt P36888, D835Y)
FLT3: Receptor-type tyrosine-protein kinase FLT3 (FLT3, Homo sapiens, UniProt P36888)
FLT3 ITD: Receptor-type tyrosine-protein kinase FLT3 (FLT3, Homo sapiens, UniProt P36888, ITD)
FLT3 K663Q: Receptor-type tyrosine-protein kinase FLT3 (FLT3, Homo sapiens, UniProt P36888, K663Q)

The remaining binding of O=C(c1ccc(Nc2ncc(Cl)c(-c3ccc(Cl)s3)n2)cc1)N1CCC(N2CCCC2)CC1 is reported as 1.8% (FLT3 F691L/ITD; binding, competition with immobilised ligand; 1 µM).
For c1cnn2ncc(-c3ccnc(N4CCC45COC5)n3)c2c1, the remaining binding was 72% (FLT3 N841I; binding; 1 µM).
For Cc1c(C(=O)O)cc(-c2ccc(C3CCNCC3)cc2)c2ccc(-c3ccc(C(F)(F)F)cc3)cc12, the remaining binding was 100% (FLT3 R834Q; binding, competition with immobilised ligand; 1 µM).
With Cc1cnc(NC2CCOCC2)nc1-n1cnc(C(=O)NC(CN)c2cc(F)cc(Cl)c2)c1 (centres unmarked) the remaining activity was 105% (FLT3 D835Y; enzyme activity, inhibitor, radiometric; 1 µM).
For CCCCN(CCCC)C(=O)CN1C[C@H](c2cc(OC)c3c(c2)OCO3)[C@@H](C(=O)O)[C@@H]1CC(C)(C)CCC, the remaining binding was 76% (Receptor-type tyrosine-protein kinase FLT3, autoinhibited (FLT3, Homo sapiens, UniProt P36888); cell-free assay, competition with immobilised ligand; 1 µM).
With COc1cc2c(Nc3ccc(Br)cc3F)ncnc2cc1OCC1CCN(C)CC1 the remaining signal was 43.7% (FLT3; cell-free assay; 0.5 µM).
For Nc1ncnc2occ(-c3ccc(NC(=O)Nc4cc(C(F)(F)F)ccc4F)cc3)c12, the remaining signal was 0.1% (FLT3 ITD; cell-free assay, inhibitor; 20 µM).
For O=C(NCCCN1CCOCC1)c1ccc(Nc2ncc(Cl)c(-c3ccc(Cl)s3)n2)cc1, the remaining binding was 5.1% (FLT3 F691L/ITD; binding, competition with immobilised ligand; 1 µM).
CC(=O)C1=C(C)N(c2cccc(C(F)(F)F)c2)C(=O)N[C@@H]1c1ccc(C#N)nc1 has a remaining binding of 100% (Receptor-type tyrosine-protein kinase FLT3 (FLT3, Homo sapiens, UniProt P36888, D835V/ITD); cell-free assay, competition with immobilised ligand; 1 µM).
O=C(c1ccc(Nc2nccc(-c3cc4ccccc4s3)n2)cc1)N1CCC(N2CCCC2)CC1 has a remaining binding of 19% (FLT3 F691L/ITD; binding, competition with immobilised ligand; 1 µM).
NS(=O)(=O)c1cc(NC(=O)Cc2ccccc2)ccc1Oc1cccc(Cl)c1 has a remaining binding of 100% (FLT3; cell-free assay, competition with immobilised ligand; 1 µM).
The remaining binding of CN(C)c1nccc(-c2cnc3ncccn23)n1 is reported as 61% (FLT3 R834Q; binding; 1 µM).
Fc1cccc(-n2cnc3c(NCc4nc5c(F)c(F)ccc5[nH]4)nc(N4CCOCC4)nc32)c1 has a binding vs control of 41% (FLT3 D835Y; binding, competition with immobilised ligand; 10 µM).
With C[C@@H]1CCN(c2nccc(-c3cnn4ncccc34)n2)C1 the remaining binding was 100% (FLT3 K663Q; binding; 1 µM).
Cc1cnc(-c2ccc(-c3ccc(NC(=O)Nc4c(F)cc(F)cc4F)cc3F)c3c2C(=O)NC3)[nH]1 gave an activity vs control of 6.2% (FLT3 ITD; enzyme activity, inhibitor; 0.1 µM, 90 min).
The remaining binding of N#CC1(c2ccccn2)CCN(Cc2cc(C(=O)N3CCCC3)c(=O)n3ccccc23)CC1 is reported as 71% (FLT3 D835Y; cell-free assay, competition with immobilised ligand; 1 µM).
With O=C1Nc2ccc(Cl)cc2C1=Cc1cc(Cl)c(O)c(Cl)c1 the remaining signal was 26.5% (FLT3; cell-free assay; 0.5 µM).
With N[C@H]1CCN(c2nccc(-c3cnn4ncccc34)n2)C1 the remaining binding was 90% (FLT3 R834Q; binding; 1 µM).
The remaining binding of CN([C@@H]1CCc2c(CC(=O)O)c3cc(S(C)(=O)=O)ccc3n2C1)S(=O)(=O)c1ccc(F)cc1 is reported as 100% (FLT3 N841I; cell-free assay, competition with immobilised ligand; 1 µM).
With CN(C)c1nccc(-c2cnn3ncccc23)n1 the remaining binding was 98% (FLT3; binding; 1 µM).
The inhibition of CN(C)C1CCN(CC#Cc2nn(C3CCCC3)c3nc(NCc4ccccc4)ncc23)C1 (centres unmarked) is reported as 59% (FLT3; enzyme activity, inhibitor, FRET; 10 µM).
F[C@@H]1CCN(c2nccc(-c3cnn4ncccc34)n2)C1 gave a remaining binding of 64% (FLT3 K663Q; binding; 1 µM).
Cc1nc(N2CC[C@@H](O)C2)ncc1-c1cc(C(F)(F)F)cc2[nH]ncc12 gave a remaining binding of 100% (Receptor-type tyrosine-protein kinase FLT3 (FLT3, Homo sapiens, UniProt P36888, D835H); binding, competition with immobilised ligand; 1 µM).
